Only some compounds are listed: those with a hit (about 6.6% of all), similar ones and a draw of the others.
H69AR inhibit: proliferation blockers of H69AR lung cancer cells, primary screen, cell-based, human, 86K library; 85,000 tested, 6% active; H69AR lung tumor viability, ATP luminescence, 72 h; stronger effect = lower value; viability, % at 10 µM; AID 598, 2007;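 active = viability at or below 40%; inactive = viability above 40%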;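 also: multidrug resistant small cell line overexpressing MRP-1 efflux transporter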
Fibroblast inh: antiproliferative effect on LL 47 fibroblasts – human, LL 47 cells, CellTiter-Glo luminescence, primary screen; LL 47 human lung fibroblast viability, ATP luminescence; stronger effect = lower value; viability, % at 10 µM; 85,000 tested, 1.1% active; AID 719, 2007;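 active = viability at or below 50% in the single dose screen; inactive = viability above 50%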;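 also: compound exposure lasted 72 h before the ATP readout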
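Benchmarks: Cell-only wells, no compound | Test system: LL 47 human lung fibroblasts, passage 12 or lower | Input: 1,150 cells/well | Measured by: CellTiter-Glo luminescence measuring cellular ATP | Medium: IMEM, 15% FBS supplement | Schedule: Overnight attachment after seeding, then 72 h compound exposure at 37 °C | Doses: Compound addition at 0.1% DMSO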
HUVEC prolif 384: inhibitors of HUVEC proliferation, primary screen, cell-based, 384-well. 86,000 tested, 1.1% active. viability, % at 10 µM (by protocol). CellTiter-Glo luminescence, 72 h; stronger effect = lower value;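 active = viability at or below 30%; inactive = viability above 30%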
Jurkat tox 60K: cytotoxicity toward Jurkat T cells, primary screen, cytotoxicity control, cell-based, Jurkat E6.1, 60K MLSMR library | Jurkat E6.1 viability, ATP luminescence, 48 h | inhibition, % at 4 µM | 56,000 tested, 1.2% active | AID 463, 2006;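 active = inhibition above the mean inhibition of all tested compounds plus 3 SD, cut at about 28% in these data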
A number is an active result; – = inactive; · = no result given.

SMILES	H69AR inhibit	Fibroblast inh	HUVEC prolif 384	Jurkat tox 60K
COCCn1c(-c2ccc(Cl)cc2)cnc1SCC(=O)NCc1cccs1	–	–	–	–
Cc1nc(SCC(=O)c2ccccc2)c(C#N)c(-c2ccco2)c1C(=O)NCc1ccco1	–	–	–	·
CC1CCCC(C)N1C(=O)CSc1nnc(C2CCCCC2)o1 (centres undefined)	–	–	–	–
NC(=O)c1c(NC(=O)CSc2nnc(Cc3ccccc3)n2Cc2ccco2)sc2c1CCC2	5.6	–	–	–
O=S(=O)(N/N=C/c1ccc(Cl)cc1)c1ccc(Cc2ncc(C(F)(F)F)cc2Cl)s1	–	–	–	·
CCOc1ccc2nc(NS(=O)(=O)Cc3ccccc3)sc2c1	21	–	–	·
CC(C)(C)c1ccc(-c2nnc(SCC(=O)O)n2N)cc1	–	44	–	–
COc1ccc(/C(N)=N/OC(=O)c2ccc(C)c([N+](=O)[O-])c2)cc1OC	24	–	–	·
COc1ccccc1OCC(=O)NC1CCCCCC1	–	–	–	–
CSc1nsc(SC)c1NC(=O)OCC1CCCO1 (centres undefined)	·	·	·	–
CCc1ccc(NC(=O)CC2C(=O)Nc3c2c(=O)n(C)c(=O)n3C)cc1 (centres undefined)	–	–	–	·
COc1ccc(-c2cn(/N=C/c3ccc(Cl)cc3Cl)c(N)n2)cc1	–	–	–	·
O=C(N/N=C/c1ccco1)c1cc(-c2ccc3ccccc3c2)n[nH]1	1.8	–	3.7	·
C=CCOC(=O)C1=C(C)NC(SCC(=O)N(CC)CC)=C(C#N)C1c1ccco1 (centres undefined)	35.4	–	–	·
CC(CC1C(C#N)=C(N)SC(N)=C1C#N)c1ccccc1 (centres undefined)	–	–	–	–
COCCn1nnnc1C(C(C)C)N(Cc1cccnc1)Cc1cc2cc(OC)ccc2[nH]c1=O (centres undefined)	–	–	–	–
COc1ccccc1CNC(=O)C1CCN(Cc2nc(-c3ccc(Cl)cc3)oc2C)CC1	–	–	–	–
O=c1oc2c(O)c(O)cc3c(=O)oc4c(O)c(O)cc1c4c23	16	–	–	·
O=C(Nc1ccc(SC(F)F)cc1)c1ccc2nccnc2c1	–	–	–	32.3
Cc1ccc(S(=O)(=O)CCSc2nc(C)cc(C(F)(F)F)c2C#N)cc1	1.6	–	–	·
CCC(C)Oc1ccccc1C1CC(=O)NC2=C1C(=O)CCC2 (centres undefined)	·	·	·	39.5
O=C(COc1ccc(-c2nnco2)cc1)N1CCN(S(=O)(=O)c2ccc3ccccc3c2)CC1	35.9	–	–	–
Cc1cc(C)n(-c2nc(NCCC(C)C)c3c4c(sc3n2)COC(C)(C)C4)n1	1.6	–	12.9	·
CCSC1=C(C#N)C(c2ccc(C)s2)CC(=O)N1 (centres undefined)	–	–	–	–
CC1(C)CC(=O)C(C2(O)C(=O)N(Cc3ccccc3)c3ccccc32)CO1 (centres undefined)	17	–	–	–
SMILES	H69AR inhibit	Fibroblast inh	HUVEC prolif 384	Jurkat tox 60K
CCOc1ccc(N2C(=O)CC(n3ccc(C)n3)C2=O)cc1 (centres undefined)	–	–	–	·
CCc1ccc2[nH]c(=O)c(CN(CCN(C)C)C(=O)Nc3ccccc3OC)cc2c1	–	–	–	–
N#Cc1cnn(-c2ncnc3sc(-c4ccccc4)cc23)c1N	36	–	–	·
COc1ccc(C(=O)Nc2ccccc2C(=O)N(Cc2ccco2)C(C(N)=O)C(C)C)cc1 (centres undefined)	5.6	41.9	–	·
CCOC(=O)c1ccccc1NC(=O)CN1CCC(n2nnc3cc(F)ccc32)CC1	27	–	–	–
COc1ccc(S(=O)(=O)Oc2ccc3c(c2)O/C(=C\c2cccnc2)C3=O)cc1	17	–	–	·
CCOC(=O)CCc1c(C)c(C#N)c2nc3ccccc3n2c1-n1cnc2ccccc21	–	–	–	·
COc1ccc(C(C)C)cc1S(=O)(=O)n1cnc(C)c1	27.4	–	–	·
COc1ccc2c(c1)c(=O)oc1cc(OCC(=O)NC3CC3)ccc12	36	–	–	·
[O-][n+]1onc2c1CCc1nnc(-c3ccccc3)cc1-2	35.5	–	–	–
CCCn1c(/N=C/c2c[nH]c3ccccc23)nc2ccccc21	–	–	–	·
COc1ccc(OC)c(-c2cc(C(=O)N3CCN(c4ncccn4)CC3)c3ccccc3n2)c1	30	–	–	–

Bioassay records as filed in PubChem BioAssay.
